In brackets after ≈: the same amount, converted by molar mass.
How the values were obtained:
[1] = system: Mycobacterium tuberculosis; experiment: Antimicrobial activity against Mycobacterium tuberculosis H37RvMA under GAST/Fe medium assessed as growth inhibition after 14 days by alamar blue assay; format: functional; conditions: 336 h
How it was run: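 Broth microdilution in GAST/Fe medium against fully virulent Mtb H37RvMa or its derived strains (cytochrome bd oxidase deletion ΔcydKO; qcrB Ala317Thr point mutant). Plates were incubated 14 days, growth was read by Alamar Blue, and MIC90 was taken as the potency value.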

Vero = experiment: Cytotoxicity against African green monkey Vero cells assessed as cell viability by MTT assay; format: cell-based; conditions: Chlorocebus sabaeus
How it was run: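 VERO kidney epithelial cells from African green monkey were exposed to compounds at concentrations up to 100 μM, and IC₅₀ was reported.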

[2] = Kinetic solubility in FaSSIF at pH 6.5 after 2 hours at 25 degC by shake flask method; format: physicochemical; conditions: read-out: Kinetic_solubility
[3] = Metabolic stability in human liver microsomes assessed as residual compound at 0.1 uM after 30 mins by LC-MS/MS method in presence or absence of NADPH; format: ADME; conditions: read-out: Stability
[4] = Metabolic stability in rat liver microsomes assessed as residual compound at 0.1 uM after 30 mins by LC-MS/MS method in presence or absence of NADPH; format: ADME; conditions: read-out: Stability
[5] = Metabolic stability in mouse liver microsomes assessed as residual compound at 0.1 uM after 30 mins by LC-MS/MS method in presence or absence of NADPH; format: ADME; conditions: read-out: Stability
Liver microsome [6] = experiment: Intrinsic clearance in human liver microsomes assessed per mg of protein at 0.1 uM by LC-MS/MS method in presence or absence of NADPH; format: ADME
[7] = system: Mycobacterium tuberculosis; experiment: Antimicrobial activity against GFP expressing recombinant Mycobacterium tuberculosis H37RvMA under 7H9 medium assessed as growth inhibition after 14 days by broth microdilution method; format: functional; conditions: 336 h
[8] = Metabolic stability in human liver S9 fractions assessed as residual compound at 0.1 uM after 40 mins by LC-MS/MS method in presence or absence of NADPH; format: ADME; conditions: read-out: Stability
[9] = Octanol-phosphate buffer partition coefficient, log D of the compound at 100 uM at pH 7.4 after 3 hrs by shake flask method; format: physicochemical
[10] = Intrinsic clearance in mouse liver microsomes assessed per mg of protein at 0.1 uM by LC-MS/MS method in presence or absence of NADPH; format: ADME
Liver microsome [11] = experiment: Intrinsic clearance in rat liver microsomes assessed per mg of protein at 0.1 uM by LC-MS/MS method in presence or absence of NADPH; format: ADME
[12] = Half life in human plasma at 0.1 uM by LC-MS/MS method; format: ADME, cell-free
[13] = system: Mycobacterium tuberculosis; experiment: Antimicrobial activity against GFP expressing recombinant Mycobacterium tuberculosis H37RvMA under GAST/Fe medium assessed as growth inhibition after 14 days by broth microdilution method; format: functional; conditions: 336 h

Cc1nc(-c2nc(C(F)(F)F)no2)c(N)c2c1C(=O)N(Cc1ccccc1)C2=O
MIC90 [1]: 20 µM (≈ 8.07 µg/mL)
IC50 (Vero): > 100 µM
solubility kinetic at 2 h [2]: < 5 µM
remaining at 0.5 h, 0.1 µM [3]: 100%
remaining at 0.5 h, 0.1 µM [4]: 83%
remaining at 0.5 h, 0.1 µM [5]: 20%

Cc1noc(-c2nc(C)c3c(c2N)C(=O)N(Cc2ccc(S(C)(=O)=O)cc2)C3=O)n1
MIC90 [1]: 0.31 µM (≈ 0.133 µg/mL)
solubility kinetic at 2 h [2]: < 5 µM

Cc1noc(-c2nc(C)c3c(c2N)C(=O)N(Cc2ccc(N4CCCC4=O)cc2)C3=O)n1
MIC90 [1]: > 160 µM
solubility kinetic at 2 h [2]: < 5 µM

Cc1noc(-c2nc(C)c3c(c2N)C(=O)N(CC2CCNCC2)C3=O)n1
MIC90 [1]: > 160 µM
solubility kinetic at 2 h [2]: 160 µM (≈ 57 µg/mL)

COc1ccc(CN2C(=O)c3c(C)nc(-c4nc(C)no4)c(N)c3C2=O)cc1
MIC90 [1]: < 0.156 µM
solubility kinetic at 2 h [2]: < 5 µM

COC(=O)c1nc(C)c2c(c1N)C(=O)N(Cc1ccccc1)C2=O
MIC90 [1]: 0.15 µM (≈ 0.0488 µg/mL)
solubility kinetic at 2 h [2]: 7.4 µM (≈ 2.41 µg/mL)

CCOC(=O)c1ncc2c(c1N)C(=O)N(Cc1ccccc1)C2=O
MIC90 [1]: 20 µM (≈ 6.51 µg/mL)

Cc1noc(-c2nc(C)c3c(c2N)C(=O)N(Cc2ccc(C#N)cc2)C3=O)n1
MIC90 [1]: > 160 µM
solubility kinetic at 2 h [2]: < 5 µM

Cc1noc(-c2nc(C)c3c(c2N)C(=O)N(Cc2ccc(OC(F)(F)F)cc2)C3=O)n1
MIC90 [1]: 0.62 µM (≈ 0.269 µg/mL)
solubility kinetic at 2 h [2]: < 5 µM

Cc1nnc(-c2nc(C)c3c(c2N)C(=O)N(Cc2ccccc2)C3=O)o1
MIC90 [1]: > 160 µM
IC50 (Vero): > 100 µM
solubility kinetic at 2 h [2]: < 5 µM
remaining at 0.5 h, 0.1 µM [3]: 63%
remaining at 0.5 h, 0.1 µM [4]: 50%
remaining at 0.5 h, 0.1 µM [5]: 57%

Cc1noc(-c2nc(C)c3c(c2N)C(=O)N(Cc2ccc(Oc4ccc(F)cc4)cc2)C3=O)n1
MIC90 [1]: < 0.156 µM
solubility kinetic at 2 h [2]: 23.8 µM (≈ 10.9 µg/mL)

Cc1noc(-c2nc(C)c3c(c2N)C(=O)N(Cc2ccc(-n4cccn4)cc2)C3=O)n1
MIC90 [1]: 40 µM (≈ 16.6 µg/mL)
solubility kinetic at 2 h [2]: < 5 µM

Cc1noc(-c2nc(C)c3c(c2N)C(=O)N(Cc2ccc(F)cc2)C3=O)n1
MIC90 [1]: 0.31 µM (≈ 0.114 µg/mL)
solubility kinetic at 2 h [2]: < 5 µM

Cc1noc(-c2nc(C)c3c(c2N)C(=O)N(Cc2ccc(Br)cc2)C3=O)n1
MIC90 [1]: < 0.156 µM
solubility kinetic at 2 h [2]: < 5 µM

CCOC(=O)c1nc(C)c2c(c1N)C(=O)N(c1ccccc1)C2=O
MIC90 [1]: > 160 µM
solubility kinetic at 2 h [2]: 5 µM (≈ 1.63 µg/mL)

Cc1noc(-c2nc(C)c3c(c2N)C(=O)N(Cc2ccc(SC(F)(F)F)cc2)C3=O)n1
MIC90 [1]: 1.2 µM (≈ 0.539 µg/mL)
solubility kinetic at 2 h [2]: < 5 µM

Cc1noc(-c2nc(C)c3c(c2N)C(=O)N(Cc2cccc(C(F)(F)F)c2)C3=O)n1
MIC90 [1]: < 0.156 µM
solubility kinetic at 2 h [2]: < 5 µM

Cc1noc(-c2nc(C)c3c(c2N)C(=O)N(Cc2cccc(OC(F)(F)F)c2)C3=O)n1
CLint (Liver microsome [6]): 15.4 µL/min/mg
MIC90 [7]: > 20 µM
MIC90 [1]: 0.0637 µM (≈ 0.0276 µg/mL)
remaining at 40 min, 0.1 µM [8]: 93%
logD at 3 h, 100 µM [9]: 3.64
IC50 (Vero): > 100 µM
solubility kinetic at 2 h [2]: 6.3 µM (≈ 2.73 µg/mL)
CLint [10]: 65.7 µL/min/mg
CLint (Liver microsome [11]): 32.4 µL/min/mg
half-life at 0.1 µM [12]: > 6 h
MIC90 [13]: 0.052 µM

Cc1nc(C(=O)NO)c(N)c2c1C(=O)N(Cc1ccccc1)C2=O
MIC90 [1]: > 160 µM
remaining at 0.5 h, 0.1 µM [3]: 80%
remaining at 0.5 h, 0.1 µM [4]: 46%
remaining at 0.5 h, 0.1 µM [5]: 58%

CNC(=O)c1nc(C)c2c(c1N)C(=O)N(Cc1ccccc1)C2=O
MIC90 [1]: > 160 µM
solubility kinetic at 2 h [2]: 41 µM (≈ 13.3 µg/mL)

Cc1noc(-c2nc(C)c3c(c2N)C(=O)N(Cc2ccc(OC(F)F)cc2)C3=O)n1
MIC90 [1]: < 0.156 µM
solubility kinetic at 2 h [2]: < 5 µM

CCCOC(=O)c1nc(C)c2c(c1N)C(=O)N(Cc1ccccc1)C2=O
MIC90 [1]: < 0.156 µM
solubility kinetic at 2 h [2]: < 5 µM
remaining at 0.5 h, 0.1 µM [3]: 3.4%
remaining at 0.5 h, 0.1 µM [4]: 3.3%
remaining at 0.5 h, 0.1 µM [5]: 8.8%

COc1ccccc1CN1C(=O)c2c(C)nc(-c3nc(C)no3)c(N)c2C1=O
MIC90 [1]: 0.31 µM (≈ 0.118 µg/mL)
solubility kinetic at 2 h [2]: < 5 µM

Reference: ChEMBL document CHEMBL3734652, “Pyrrolo[3,4-c]pyridine-1,3(2H)-diones: A Novel Antimycobacterial Class Targeting Mycobacterial Respiration” (J Med Chem, 2015)
